# PostGolgi ctrl = growth inhibition of yeast control strain, primary screen, counter-screen for post-Golgi transport modulator project; efflux-deficient yeast background strain, growth absorbance A615, 16 h; inhibition, % at 10 µM; 98,000 compounds, 5% hits
# DAT uptake mod = changed hDAT dopamine uptake under cocaine IC80, either direction, primary screen, cocaine antagonist project, cell-based, LLC-PK1 hDAT, [14C]-dopamine uptake, MLSMR. Sodium-dependent dopamine transporter (Homo sapiens), Q01959. LLC-PK1 hDAT cells, [14C]-dopamine uptake with cocaine IC80; actives deviate in either direction. B-score at 10 µM. 110,000 compounds, 1.3% hits. AID 449768, 2010;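 active means Z score or B-score, a plate-position-corrected score, falls beyond the plate's 99.7% confidence bounds, in either direction; inactive means both scores lie inside the 99.7% bounds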
# Target sequence (Q01959 whole entry, looked up): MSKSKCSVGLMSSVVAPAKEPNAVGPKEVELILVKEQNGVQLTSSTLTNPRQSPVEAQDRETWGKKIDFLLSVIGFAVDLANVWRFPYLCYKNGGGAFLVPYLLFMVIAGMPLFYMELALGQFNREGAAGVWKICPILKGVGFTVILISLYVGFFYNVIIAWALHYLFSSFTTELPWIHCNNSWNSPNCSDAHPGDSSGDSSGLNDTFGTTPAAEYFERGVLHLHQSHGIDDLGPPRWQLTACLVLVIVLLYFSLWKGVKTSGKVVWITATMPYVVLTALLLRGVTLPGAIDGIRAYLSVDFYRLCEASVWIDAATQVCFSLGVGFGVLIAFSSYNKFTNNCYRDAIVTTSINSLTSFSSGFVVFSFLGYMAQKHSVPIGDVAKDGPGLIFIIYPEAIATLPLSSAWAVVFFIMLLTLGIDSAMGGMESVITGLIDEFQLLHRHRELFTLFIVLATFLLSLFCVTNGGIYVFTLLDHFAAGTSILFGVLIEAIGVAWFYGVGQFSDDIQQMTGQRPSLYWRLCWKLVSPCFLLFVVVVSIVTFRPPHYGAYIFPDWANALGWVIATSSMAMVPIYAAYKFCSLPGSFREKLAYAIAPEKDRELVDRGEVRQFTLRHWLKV
# tolC growth inh = growth inhibitors of E. coli tolC mutant, primary screen, strain BW25113 ΔtolC::kan, 384-well | OD615 | growth inhibition, % at 10 µM (by protocol) | 65,000 compounds, 2.2% hits | AID 573, 2007;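 active means growth inhibition at or above a cutoff equal to the mean over every tested compound plus 3 SD, cut at about 60% in these data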;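 further: growth measured after 20 h incubation at 37 °C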
#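 Signal: optical density read at 615 nm; Assay system: E. coli ΔtolC::kan strain BW25113; Times: 20 h incubation with compound, 37 °C; Dosing: 10 µM final, single dose.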
# PostGolgi yeast = phenotypic screen on post-Golgi transport, primary screen; inhibition, % at 10 µM; post-Golgi transport phenotypic cell assay; 98,000 compounds, 0.9% hits; AID 739, 2007;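 further: yeast cells grown in 1536-well plates; yeast grown about 18 h at 30C before absorbance read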
# D1 allo mod = D1 CRE-luciferase signal change, two-sided – cell-based, HEK293 D1, dopamine EC30, D1 allosteric modulator project, primary screen; D(1A) dopamine receptor (Homo sapiens), P21728; dopamine EC30 potentiation; actives deviate in either direction; B-score at 10 µM; 58,000 compounds, 5.9% hits; AID 641, 2007;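 active means luminescence count or its row- and column-corrected plate score outside the 99.7% band of the plate's sample wells, on either side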
# E coli WT exp = growth inhibitors of wild-type E. coli, primary screen, strain BW25113, expanded library, OD600 | OD600 absorbance | growth inhibition, % at 100 µM | 98,000 compounds, 0.15% hits;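 active means growth inhibition above about 50% at one test dose, limit read from the data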;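 further: growth measured after 20 h incubation at 37 °C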
# Numbers stand for hits; n = inactive; x = no result given. The list is not random: actives were taken first. Their share in the collection is about 9.3%. Unless noted, no stated cut-off is given here; in the data, active means inhibition above about 30%; inactive means the rest.
SMILES,PostGolgi ctrl,DAT uptake mod,tolC growth inh,PostGolgi yeast,D1 allo mod,E coli WT exp
CCOC(=O)N1CCN(C(=O)CSCc2ccc(Cl)cc2)CC1,36,n,x,n,x,n
CCCCN(CC)Cc1ccc(CNC(=O)Nc2ccc(OCC)cc2)o1,n,-4.12,x,n,x,n
O=C(CCC(=O)c1ccc(F)cc1)Nc1cc(Cl)cc(Cl)c1,n,n,x,n,x,n
Cc1cc(C)c(C)c(S(=O)(=O)N2CCC(C(=O)OCC(=O)N3c4ccccc4NC(=O)C3(C)C)CC2)c1C,n,n,x,n,x,n
COc1ccc(C)cc1Cn1c(S(C)(=O)=O)nc2ccccc21,n,n,n,n,n,n
COc1cc(CCN2C(=O)N[C@@H](CCc3ccccc3)C(C(C)=O)=C2C)cc(OC)c1OC,x,n,x,x,x,x
CCC1Oc2ccc(C)cc2N(CC(=O)NCc2cccc(OC)c2)C1=O (stereo not drawn),33,n,n,n,n,n
CCCCn1nc(NC(=O)c2cccs2)c2cc3cc(OC)ccc3nc21,n,n,63,n,n,n
O=C1c2cccc3c([N+](=O)[O-])ccc(c23)C(=O)N1c1ccc(Cl)cn1,n,x,x,68.5,x,n
O=C(CSc1nc2ccccc2c(=O)[nH]1)Nc1ccc(S(=O)(=O)N2CCCC2)cc1,n,n,n,n,n,n
Cc1ccc(C)c(N(CC(=O)NCc2ccc3c(c2)OCO3)C(=O)CCC(=O)Nc2ccccn2)c1,30,n,n,n,n,n
CCOc1cc(S(=O)(=O)NC2CCCCCC2)ccc1F,40.0,n,n,n,n,n
CN(C)c1nc(OCCOC(=O)Nc2ccc(Cl)cc2Cl)nc(N(C)C)n1,34,n,n,n,x,n
Cc1cc(S(=O)(=O)NC2CCCC2)ccc1F,n,n,n,n,n,n
CS(=O)(=O)N(CC(=O)O)c1ccc(Oc2ccccc2)cc1,36,n,n,n,n,n
CCOC(=O)N1CCC2(CC1)C(C#N)=C(N)Oc1n[nH]c(C)c12,n,n,x,n,x,n
CC(=O)N(c1ccc(N(C(C)=O)S(=O)(=O)c2cccs2)cc1)S(=O)(=O)c1cccs1,66,n,n,n,n,n
CCn1c(CNc2ccc(C(=O)O)cc2)nc2ccccc21,n,n,x,39.0,x,n
Cc1n[nH]c(C)c1S(=O)(=O)Nc1ccc2c(c1)OCCO2,n,n,n,n,-4.2,n
O=S(=O)(N1CCOCC1)n1nnc2ccccc21,n,n,n,n,n,n
CCN(CC)C(=O)CC(c1cc(OC)c(OC)c(OC)c1)c1c(OC)cc(OC)c2c(-c3ccccc3)cc(=O)oc12 (stereo not drawn),x,n,x,x,x,x
Cc1noc(C)c1COC(=O)c1ccc2c(c1)OCO2,43,n,n,n,x,n
O=C(NC1CCCC1)c1c[nH]c2ccc(F)cc2c1=O,n,4.5,n,n,n,n
Cc1ccc2cc(CN(Cc3ccco3)C(=O)NC3CCCCC3)c(=O)[nH]c2c1C,x,n,x,x,x,x
Cc1cc(C)c(C)c(S(=O)(=O)N2CCN(C(=O)c3cc(=O)[nH]c4ccccc34)CC2)c1C,n,n,x,n,x,n
SMILES,PostGolgi ctrl,DAT uptake mod,tolC growth inh,PostGolgi yeast,D1 allo mod,E coli WT exp
Cc1ccc(NS(=O)(=O)c2cccc(C(=O)OCC(=O)NCc3ccco3)c2)cc1,n,n,n,n,n,n
CCC(C)NC(=O)c1ccccc1NS(=O)(=O)c1ccc(OC)c(OC)c1 (stereo not drawn),n,n,n,n,n,n
CCCCc1nc2ccccc2n2cc3c(=O)n(C)c(=O)n(C)c3c12,x,x,n,x,n,x
O=C(CSc1nc(Nc2ccccc2)nc(N2CCOCC2)n1)Nc1ccccc1Cl,n,n,n,n,n,n
Cc1ccc2nc(NC(=O)C(NS(=O)(=O)c3cccc4nsnc34)C(C)C)sc2c1 (stereo not drawn),n,n,x,n,x,n
CCCCn1c(SCc2cccnc2)nc2c1c(=O)n(C)c(=O)n2C,n,n,n,n,n,n
COc1cc(NC(=O)c2cc(CC(C)C)on2)c(OC)cc1Cl,n,n,68,n,n,n
O=S(=O)(c1ccccc1)N1CCN(Cc2ccccc2C(F)(F)F)CC1,n,n,63.7,n,n,n
CN(C)CCCNc1cn[nH]c(=O)c1Cl,n,n,x,n,x,n
CCOc1ccc(C)cc1-n1nc2ccccc2n1,n,n,x,n,x,n
